Assay results pooled from the literature.
Target: Tyrosine-protein kinase receptor UFO (AXL, Homo sapiens, UniProt P30530)
Sequence (P30530 26-894, as in one of the studies): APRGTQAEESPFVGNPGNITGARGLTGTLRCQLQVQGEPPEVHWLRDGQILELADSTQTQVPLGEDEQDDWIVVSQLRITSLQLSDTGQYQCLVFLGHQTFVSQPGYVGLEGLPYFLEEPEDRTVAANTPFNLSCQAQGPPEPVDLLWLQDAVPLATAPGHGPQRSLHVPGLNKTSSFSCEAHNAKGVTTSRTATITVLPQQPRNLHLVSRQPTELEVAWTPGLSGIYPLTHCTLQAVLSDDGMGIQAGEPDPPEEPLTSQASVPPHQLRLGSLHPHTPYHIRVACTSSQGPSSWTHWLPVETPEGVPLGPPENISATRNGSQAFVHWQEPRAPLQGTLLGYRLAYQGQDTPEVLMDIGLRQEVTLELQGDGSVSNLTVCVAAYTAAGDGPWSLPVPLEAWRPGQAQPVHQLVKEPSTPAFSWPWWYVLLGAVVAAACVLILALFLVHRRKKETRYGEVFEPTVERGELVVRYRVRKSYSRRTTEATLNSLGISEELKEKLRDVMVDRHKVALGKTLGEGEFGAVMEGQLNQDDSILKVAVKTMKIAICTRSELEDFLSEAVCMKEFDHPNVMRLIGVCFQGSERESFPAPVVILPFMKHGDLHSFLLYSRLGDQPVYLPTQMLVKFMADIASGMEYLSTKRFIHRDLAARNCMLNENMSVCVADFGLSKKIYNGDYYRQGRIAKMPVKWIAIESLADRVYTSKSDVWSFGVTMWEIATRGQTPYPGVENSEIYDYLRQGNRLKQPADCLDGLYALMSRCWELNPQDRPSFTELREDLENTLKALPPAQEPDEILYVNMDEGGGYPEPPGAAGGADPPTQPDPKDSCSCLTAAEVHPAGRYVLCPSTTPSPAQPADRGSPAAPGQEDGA

CNC(=O)c1ccccc1Nc1nc(Nc2ccc(CO)nc2)ncc1Cl  remaining activity (enzyme activity, inhibitor; 1 µM): 2.06%
CO[C@@H]1[C@H](N(C)C(=O)c2ccccc2)C[C@H]2O[C@]1(C)n1c3ccccc3c3c4c(c5c6ccccc6n2c5c31)C(=O)NC4  inhibition (enzyme activity, inhibitor; 1 µM): 92%
COc1ccc2[nH]c3c4[nH]c5ccc(OC)cc5c4c4c(c3c2c1)C(=O)NC4=O  remaining binding (binding, competition with immobilised ligand; 1 µM): 30%
CC#CC(=O)N1CCC[C@H]1c1nc(-c2ccc(C(=O)Nc3ccccn3)cc2)c2c(N)nccn12  inhibition (enzyme activity, inhibitor; 1 µM): 5%
CS(=O)(=NC#N)c1ccccc1Nc1nc(Nc2ccc(CO)nc2)ncc1Cl (centres unmarked)  remaining activity (enzyme activity, inhibitor; 1 µM): 14.9%
COc1ccc2oc(-c3ccc4nc(N)oc4c3)c/c(=N\c3ccccc3NC(=O)CCN)c2c1  remaining binding (binding; 1 µM): 96%
CS(=O)(=O)c1ccccc1Nc1nc(Nc2ccnc(CO)c2)ncc1Cl  remaining activity (enzyme activity, inhibitor; 1 µM): 4.41%
C1=C/COCc2cc(ccc2OCCN2CCCC2)Nc2nccc(n2)-c2cccc(c2)COC/1  remaining binding (binding; 0.1 µM): 38%
N#Cc1ccc(NC(=O)Nc2ccccc2)cc1  remaining binding (cell-free assay, competition with immobilised ligand; 25 µM): 100%
CCCCC(=O)Nc1ccc(-c2ccc3ncn(CCC)c(=O)c3c2)cn1  remaining binding (binding, competition with immobilised ligand; 0.5 µM): 95%
CNS(=O)(=O)c1ccc(Nc2ncc(C(F)(F)F)c(N3CCC[C@](C)(O)C3)n2)c(C)c1  remaining binding (binding, competition with immobilised ligand; 1 µM): 70%
CNC(=O)c1ccccc1Nc1nc(Nc2ccc(CO)cc2)ncc1Cl  remaining activity (enzyme activity, inhibitor; 1 µM): 1.13%
Cc1ccc(NC(=O)c2ccnc(C(F)(F)F)c2)cc1-c1cc(OCCO)nc(N2CCOCC2)c1  remaining binding (binding, competition with immobilised ligand; 1 µM): 90%
C[C@]1(O)CCCN(c2nc(Nc3ccc(S(=O)(=O)N[C@H]4CC[C@H](CN5CCN(c6ccc(C7CCC(=O)NC7=O)cc6F)CC5)CC4)cc3F)ncc2C(F)(F)F)C1 (some centres unmarked)  remaining binding (binding, competition with immobilised ligand; 1 µM): 40%
